Measurements pooled from the literature.
Compare with care: the assays were run in different laboratories.
Target: Serine/threonine-protein kinase PLK3 (PLK3, Homo sapiens, UniProt Q9H4B4)

SMILES | assay | setting | quantity | result
Cn1cc(-c2cc(F)cc(N3CCn4c(cc5c4CCCC5)C3=O)c2CO)cc(Nc2ccc(N3CCN(C4COC4)CC3)cn2)c1=O | enzyme activity, inhibitor | 0.1 µM | inhibition | 10%
CC(C)(C)c1cc(C=C(C#N)C#N)cc(Br)c1O | enzyme activity, inhibitor | 0.5 µM | remaining activity | 94.6%
Cc1nn(C)cc1-c1nc2c(N3CCN(Cc4ccc(Cl)cc4)CC3)c(Cl)cnc2[nH]1 | binding, competition with immobilised ligand | 1 µM | remaining binding | 88%
COc1cc(Nc2ncc(F)c(Nc3ccc4c(n3)NC(=O)C(C)(C)O4)n2)cc(OC)c1OC | binding | 10 µM | inhibition | 100%
N#CC1(c2ccccn2)CCN(Cc2cc(C(=O)O)c(=O)n3ccccc23)CC1 | cell-free assay, competition with immobilised ligand | 1 µM | remaining binding | 85%
Cn1cc(-c2cccc(N3CCc4c(sc5c4CC(C)(C)C5)C3=O)c2CO)cc(Nc2ccncn2)c1=O | enzyme activity, inhibitor | 1 µM | inhibition | -15%
Cn1cncc1[C@@](O)(COc1ccc(C#N)cc1-c1ccc(OC(F)(F)F)cc1)c1ccc(C#N)cc1 | cell-free assay, competition with immobilised ligand | 1 µM | remaining binding | 88%
O=c1[nH]c2ccccc2n1C1CCN(Cc2ccc(-c3[nH]c4cc5ncnc5cc4nc3-c3ccccc3)cc2)CC1 | cell-free assay | 0.5 µM | remaining signal | 99.1%
COc1ncccc1-c1cnn2ccc(N3CCN(C(=O)OC(C)C)CC3)nc12 | binding, competition with immobilised ligand | 1 µM | remaining binding | 100%
Nc1ncc(-c2nc(N3CCOCC3)nc(N3CCOCC3)n2)c(C(F)F)n1 | binding, competition with immobilised ligand | 10 µM | remaining binding | 83%
